# Data from ChEMBL document CHEMBL1949635, “Discovery of AMG 853, a CRTH2 and DP Dual Antagonist” (ACS Med Chem Lett, 2011).
# Tests used:
# Type in all cases: cell-based
# [1] = target: T1, Prostaglandin D2 receptor (Homo sapiens, UniProt Q13258); assay: Displacement of [3H]-PGD2 from human Prostanoid DP receptor expressed in human HEK293 cells by scintillation counter in presence of 0.5% bovine serum albumin
# T1 sequence (Q13258 whole entry): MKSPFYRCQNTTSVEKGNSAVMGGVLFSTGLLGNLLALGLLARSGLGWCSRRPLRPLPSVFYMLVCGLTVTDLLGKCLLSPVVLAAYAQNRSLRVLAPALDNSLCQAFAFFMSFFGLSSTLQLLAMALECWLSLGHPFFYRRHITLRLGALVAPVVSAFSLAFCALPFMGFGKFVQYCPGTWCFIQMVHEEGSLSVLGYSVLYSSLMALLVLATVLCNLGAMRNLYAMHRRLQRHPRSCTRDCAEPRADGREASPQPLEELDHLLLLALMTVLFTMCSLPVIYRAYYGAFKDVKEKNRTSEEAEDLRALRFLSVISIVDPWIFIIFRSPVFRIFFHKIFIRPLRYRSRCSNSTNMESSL
# Summary of the method: (§1)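 [3H]-PGD2 incubated with HEK-293 cells stably expressing human DP, with increasing compound concentrations; binding buffer held 0.5% BSA or 50% human plasma. Means of three experiments, standard deviation ±30%.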
# [2] = target: T1, Prostaglandin D2 receptor; assay: Displacement of [3H]-PGD2 from human Prostanoid DP receptor expressed in human HEK293 cells by scintillation counter in presence of 50% human plasma; summary of the method: as §1
# [3] = target: T2, Prostaglandin D2 receptor 2 (Homo sapiens, UniProt Q9Y5Y4); assay: Displacement of [3H]-PGD2 from human CRTH2 receptor expressed in human HEK293 cells by scintillation counter in presence of 50% human plasma
# T2 sequence (Q9Y5Y4 whole entry): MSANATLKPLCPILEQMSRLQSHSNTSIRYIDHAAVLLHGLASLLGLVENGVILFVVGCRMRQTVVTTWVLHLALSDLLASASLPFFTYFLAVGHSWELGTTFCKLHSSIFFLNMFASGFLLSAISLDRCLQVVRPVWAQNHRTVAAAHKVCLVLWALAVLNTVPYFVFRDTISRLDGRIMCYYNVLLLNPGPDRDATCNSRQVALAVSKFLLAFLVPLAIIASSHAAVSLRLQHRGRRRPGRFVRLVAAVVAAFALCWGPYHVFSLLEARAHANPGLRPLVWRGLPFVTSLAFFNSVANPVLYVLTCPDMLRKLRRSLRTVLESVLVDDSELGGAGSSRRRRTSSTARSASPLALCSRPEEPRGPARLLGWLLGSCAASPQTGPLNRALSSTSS
# [4] = target: T2, Prostaglandin D2 receptor 2; assay: Displacement of [3H]-PGD2 from human CRTH2 receptor expressed in human HEK293 cells by scintillation counter in presence of 0.5% bovine serum albumin
Compound,IC50 [1] [nM],IC50 [2] [nM],IC50 [3] [nM],IC50 [4] [nM]
CCCCNC(=O)c1ccc(Oc2ccc(CC(=O)O)cc2OC)c(NS(=O)(=O)c2ccc(C(F)(F)F)cc2Cl)c1,21,190,,
CCCCNC(=O)c1ccc(Oc2cc(F)c(CC(=O)O)cc2F)c(NS(=O)(=O)c2ccc(Cl)cc2Cl)c1,7,600,,
O=C(O)Cc1ccc(Oc2ccc(C(=O)NC3CCC3)cc2NS(=O)(=O)c2ccc(Cl)cc2)c(Cl)c1,16,85,12,6
CCCCNC(=O)c1ccc(Oc2ccc(CC(=O)O)cc2OC)c(NS(=O)(=O)c2cc(Cl)ccc2Cl)c1,50,3640,,
CCCCNC(=O)c1ccc(Oc2ccc(CC(=O)O)cc2F)c(NS(=O)(=O)c2ccc(Cl)cc2Cl)c1,30,440,110,7
O=C(O)Cc1cc(F)c(Oc2ccc(C(=O)NC3CCC3)cc2NS(=O)(=O)c2ccc(OC(F)(F)F)cc2Cl)cc1F,20,42,53,25
O=C(O)Cc1ccc(Oc2ccc(C(=O)NC3CC3)cc2NS(=O)(=O)c2ccc(Cl)cc2Cl)c(Cl)c1,14,220,25,7
CC(C)(C)NC(=O)c1ccc(Oc2cc(F)c(CC(=O)O)cc2Cl)c(NS(=O)(=O)c2ccc(OC(F)(F)F)cc2Cl)c1,14,,19,9
CC(C)(C)NC(=O)c1ccc(Oc2ccc(CC(=O)O)cc2Cl)c(NS(=O)(=O)c2ccc(Cl)cc2Cl)c1,15,230,12,5
O=C(O)Cc1cc(F)c(Oc2ccc(C(=O)NC3CCC3)cc2NS(=O)(=O)c2ccc(C(F)(F)F)cc2Cl)cc1F,9,22,41,13
CCCCNC(=O)c1ccc(Oc2ccc(CC(=O)O)cc2OC)c(NS(=O)(=O)c2c(Cl)cccc2Cl)c1,> 10000,,,
CCCCNC(=O)c1ccc(Oc2ccc(CC(=O)O)cc2OC)c(NS(=O)(=O)c2cccc(Cl)c2Cl)c1,520,2340,,
